Measurements as given in ChEMBL document CHEMBL4138313 (J Med Chem, 2018).
pEC50, pIC50: −log10 of the molar value. The source made the active and inactive calls. The calls are words filed in the database; no cut-off is given here.

What was measured:
[1] = test system: MEF; assay: Cytotoxicity against mouse wild type MEF cells assessed as reduction in cell viability at 0.016 to 100 uM after 4 to 7 days by cell-titer glo assay; format: cell-based
Method in brief: (§1)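 Cells kept at 37 °C, 5% CO2, 15% O2 in RPMI 1640 with 10% FBS and 1% penicillin/streptomycin. Seeded at 1,000 cells/well and dosed 24 h later at 100–0.016 µM. Exposure lasted 4–7 days, then viability was read by CellTiter Glo luminescence. Signal was normalized to percent survival against the mean of vehicle controls. Three repeat experiments.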

[2] = test system: MEF; assay: Cytotoxicity against mouse PARP1 deficient MEF cells assessed as reduction in cell viability at 0.016 to 100 uM after 4 to 7 days by cell-titer glo assay; format: cell-based; method in brief: as §1
[3] = Cytotoxicity against human OVCAR8 cells assessed as cell survival at 10 uM after 4 to 7 days by cell-titer glo assay; format: cell-based, OVCAR-8; conditions: OVCAR8 cells, read-out: Activity
[4] = test system: MEF; assay: Cytotoxicity against mouse PARP2 deficient MEF cells expressing PARP1 assessed as reduction in cell viability after 4 to 7 days by cell-titer glo assay; format: cell-based
[5] = Cytotoxicity against human BRCA1-deficient UWB1.289 cells assessed as reduction in cell viability after 4 to 7 days by cell-titer glo assay; format: cell-based
[6] = Safety index, ratio compound EC50 to olaparib EC50 for BRCA1 deficient human UWB1.289 cells; format: ADME; conditions: BRCA1-deficient UWB1.289 cells, read-out: Ratio EC50
Method in brief: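 UWB1.289 cells were grown in 1:1 MEGM (bullet kit) and RPMI 1640 with 10% FBS and 1% pen/strep, at 37 °C, 5% CO2 and 15% O2. Cells were seeded at 1,000 cells/well and dosed after 24 h at 100–0.016 µM for 4–7 days. Viability was read by CellTiter-Glo luminescence and normalised to the vehicle mean.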

[7] = biological target: T1, Poly [ADP-ribose] polymerase 1 (Homo sapiens, UniProt P09874); assay: Inhibition of PARP1 (unknown origin) at 10 uM
T1 sequence (P09874 whole entry): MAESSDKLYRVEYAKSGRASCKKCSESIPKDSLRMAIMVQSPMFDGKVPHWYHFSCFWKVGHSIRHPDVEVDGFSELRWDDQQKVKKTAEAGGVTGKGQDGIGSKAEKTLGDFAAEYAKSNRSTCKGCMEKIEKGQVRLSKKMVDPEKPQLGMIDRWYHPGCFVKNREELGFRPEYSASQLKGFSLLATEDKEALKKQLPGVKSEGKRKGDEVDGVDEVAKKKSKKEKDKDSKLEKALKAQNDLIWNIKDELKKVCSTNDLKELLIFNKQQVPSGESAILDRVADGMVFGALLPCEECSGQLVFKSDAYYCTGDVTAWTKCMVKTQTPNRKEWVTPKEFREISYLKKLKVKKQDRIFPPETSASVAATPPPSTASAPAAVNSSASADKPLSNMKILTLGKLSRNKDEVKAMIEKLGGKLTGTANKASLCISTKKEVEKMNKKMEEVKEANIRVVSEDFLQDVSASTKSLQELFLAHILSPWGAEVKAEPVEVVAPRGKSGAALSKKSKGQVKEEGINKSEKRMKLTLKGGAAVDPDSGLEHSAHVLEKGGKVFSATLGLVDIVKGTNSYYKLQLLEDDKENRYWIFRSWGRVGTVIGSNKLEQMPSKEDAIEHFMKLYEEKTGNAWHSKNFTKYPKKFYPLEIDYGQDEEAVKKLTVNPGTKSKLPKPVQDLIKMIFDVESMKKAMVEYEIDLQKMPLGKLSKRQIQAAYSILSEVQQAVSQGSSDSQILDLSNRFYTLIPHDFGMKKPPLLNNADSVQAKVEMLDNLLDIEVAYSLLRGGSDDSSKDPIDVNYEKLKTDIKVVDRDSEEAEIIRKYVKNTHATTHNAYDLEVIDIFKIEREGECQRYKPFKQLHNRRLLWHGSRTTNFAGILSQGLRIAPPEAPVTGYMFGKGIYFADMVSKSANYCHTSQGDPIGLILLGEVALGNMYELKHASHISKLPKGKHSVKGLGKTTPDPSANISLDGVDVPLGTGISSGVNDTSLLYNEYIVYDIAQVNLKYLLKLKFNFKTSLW
Method in brief: (§2)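 Run by an outside contractor using PARP or TNKS kit protocols, in duplicate, at room temperature for 1 h in histone-coated wells. The Tris·HCl pH 8.0 reaction buffer held NAD+, biotinylated NAD+, activated DNA, enzyme and compound. Streptavidin-HRP was then added for 30 min at room temperature, followed by developer reagents and a luminescence read.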

[8] = Cytotoxicity against human BRCA1-restored UWB1.289 cells assessed as reduction in cell viability after 4 to 7 days by cell-titer glo assay; format: cell-based
[9] = test system: MEF; assay: Cytotoxicity against mouse PARP1 deficient MEF cells assessed as reduction in cell viability after 4 to 7 days by cell-titer glo assay; format: cell-based
[10] = biological target: T2, Poly [ADP-ribose] polymerase tankyrase-2 (Homo sapiens, UniProt Q9H2K2); assay: Inhibition of human N-terminal GST-tagged TNKS2 (667 to 1166 residues) expressed in baculovirus infected sf9 cells using histone as substrate after 1 hr by streptavidin-horseradish peroxidase-based luminescence assay
T2 sequence (Q9H2K2 whole entry): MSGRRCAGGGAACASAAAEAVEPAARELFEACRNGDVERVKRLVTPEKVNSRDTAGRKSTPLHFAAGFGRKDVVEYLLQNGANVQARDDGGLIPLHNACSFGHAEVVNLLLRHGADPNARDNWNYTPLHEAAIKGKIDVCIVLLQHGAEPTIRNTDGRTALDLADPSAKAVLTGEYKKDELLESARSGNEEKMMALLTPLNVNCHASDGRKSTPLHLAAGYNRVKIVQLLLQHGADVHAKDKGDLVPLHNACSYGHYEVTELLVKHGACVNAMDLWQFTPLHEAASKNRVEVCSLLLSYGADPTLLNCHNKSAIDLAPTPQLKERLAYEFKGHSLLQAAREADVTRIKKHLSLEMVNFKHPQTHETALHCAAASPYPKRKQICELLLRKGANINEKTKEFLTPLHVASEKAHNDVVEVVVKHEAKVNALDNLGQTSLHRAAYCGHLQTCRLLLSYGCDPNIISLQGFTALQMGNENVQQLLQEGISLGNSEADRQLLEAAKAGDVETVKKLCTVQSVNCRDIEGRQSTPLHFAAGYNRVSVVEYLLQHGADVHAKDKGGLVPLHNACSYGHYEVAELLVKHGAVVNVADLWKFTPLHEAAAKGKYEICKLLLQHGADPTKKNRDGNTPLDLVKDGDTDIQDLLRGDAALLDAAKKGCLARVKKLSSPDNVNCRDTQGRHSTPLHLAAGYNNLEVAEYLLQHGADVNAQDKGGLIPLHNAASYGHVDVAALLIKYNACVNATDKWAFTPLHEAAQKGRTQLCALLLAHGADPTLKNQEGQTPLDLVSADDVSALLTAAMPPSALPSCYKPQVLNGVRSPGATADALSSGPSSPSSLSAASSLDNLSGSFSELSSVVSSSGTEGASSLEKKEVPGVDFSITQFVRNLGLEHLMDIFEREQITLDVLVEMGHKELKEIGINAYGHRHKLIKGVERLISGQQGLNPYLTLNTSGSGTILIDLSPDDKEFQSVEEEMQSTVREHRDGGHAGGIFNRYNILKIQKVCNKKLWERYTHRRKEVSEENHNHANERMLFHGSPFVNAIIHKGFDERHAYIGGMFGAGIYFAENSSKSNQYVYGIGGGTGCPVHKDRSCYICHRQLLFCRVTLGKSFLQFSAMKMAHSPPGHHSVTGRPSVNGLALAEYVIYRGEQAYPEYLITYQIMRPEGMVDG

[11] = biological target: T3, Poly [ADP-ribose] polymerase tankyrase-1 (Homo sapiens, UniProt O95271); assay: Inhibition of human N-terminal GST-tagged TNKS1 (1001 to 1327 residues) expressed in baculovirus infected sf9 cells using histone as substrate after 1 hr by streptavidin-horseradish peroxidase-based luminescence assay
T3 sequence (O95271 whole entry): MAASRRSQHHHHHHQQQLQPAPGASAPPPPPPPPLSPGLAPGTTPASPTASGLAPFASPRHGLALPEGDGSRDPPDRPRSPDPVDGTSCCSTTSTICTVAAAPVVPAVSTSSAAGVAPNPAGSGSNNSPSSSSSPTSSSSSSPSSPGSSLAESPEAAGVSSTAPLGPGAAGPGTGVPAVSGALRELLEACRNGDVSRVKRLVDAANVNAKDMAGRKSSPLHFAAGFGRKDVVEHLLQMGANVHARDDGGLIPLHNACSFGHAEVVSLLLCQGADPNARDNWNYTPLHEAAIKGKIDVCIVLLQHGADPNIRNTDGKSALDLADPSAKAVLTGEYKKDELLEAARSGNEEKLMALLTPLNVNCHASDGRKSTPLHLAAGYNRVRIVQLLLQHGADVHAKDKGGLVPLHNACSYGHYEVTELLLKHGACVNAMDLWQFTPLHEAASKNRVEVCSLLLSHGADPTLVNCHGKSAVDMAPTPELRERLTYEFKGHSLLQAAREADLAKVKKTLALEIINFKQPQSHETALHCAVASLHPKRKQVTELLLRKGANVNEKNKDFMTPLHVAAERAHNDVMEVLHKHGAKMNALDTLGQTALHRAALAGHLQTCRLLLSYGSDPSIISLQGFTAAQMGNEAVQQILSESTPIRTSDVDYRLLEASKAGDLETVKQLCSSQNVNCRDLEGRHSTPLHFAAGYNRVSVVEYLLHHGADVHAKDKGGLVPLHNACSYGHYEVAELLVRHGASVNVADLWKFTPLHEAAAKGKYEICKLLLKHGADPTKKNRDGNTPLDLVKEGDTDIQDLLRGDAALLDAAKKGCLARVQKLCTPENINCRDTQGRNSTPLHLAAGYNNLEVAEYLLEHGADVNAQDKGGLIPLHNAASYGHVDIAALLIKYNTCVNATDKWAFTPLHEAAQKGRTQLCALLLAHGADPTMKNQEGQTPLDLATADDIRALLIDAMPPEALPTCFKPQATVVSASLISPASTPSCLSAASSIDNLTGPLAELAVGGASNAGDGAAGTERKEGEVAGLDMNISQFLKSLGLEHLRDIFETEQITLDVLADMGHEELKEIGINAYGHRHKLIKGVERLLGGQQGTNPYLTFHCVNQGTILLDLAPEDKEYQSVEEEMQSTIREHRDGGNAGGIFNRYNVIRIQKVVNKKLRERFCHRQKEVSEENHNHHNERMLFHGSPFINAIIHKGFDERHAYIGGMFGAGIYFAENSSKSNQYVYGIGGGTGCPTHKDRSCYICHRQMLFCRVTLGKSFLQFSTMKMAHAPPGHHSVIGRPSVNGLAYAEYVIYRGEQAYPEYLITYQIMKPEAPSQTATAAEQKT

[12] = test system: MEF; assay: Cytotoxicity against mouse wild type MEF cells assessed as reduction in cell viability after 4 to 7 days by cell-titer glo assay; format: cell-based
[13] = biological target: T4, Poly [ADP-ribose] polymerase tankyrase-2 (Homo sapiens) (UniProt Q9H2K2); assay: Inhibition of human N-terminal GST-tagged TNKS2 (667 to 1166 residues) expressed in baculovirus infected sf9 cells at 10 uM using histone as substrate after 1 hr by streptavidin-horseradish peroxidase-based luminescence assay; method in brief: as §2
T4 sequence (whole entry): T2 sequence (Q9H2K2 whole entry)

[14] = biological target: T1, Poly [ADP-ribose] polymerase 1; assay: Binding affinity to PARP1 in human OVCAR8 cells assessed as reduction in [125I]-KX1 binding by gamma counting analysis; format: cell-based

| SMILES | Activity [1] [%] | Activity [2] [%] | viability at 10 µM [3] [%] | pEC50 [4] | pEC50 [5] | selectivity ratio [6] | inhibition [7] | pEC50 [8] | pEC50 [9] | pIC50 [10] | pIC50 [11] | pEC50 [12] | inhibition [13] | pIC50 [14] |
| --- | --- | --- | --- | --- | --- | --- | --- | --- | --- | --- | --- | --- | --- | --- |
| O=C(c1cc(Cc2n[nH]c(=O)c3ccccc23)ccc1F)N1CC2(C1)CN(C(=O)C1CC1)C2 | < 50 | < 50 | 80 | 4.22 | 5.82 | 7 | Active | 4.92 |  |  |  |  |  |  |
| CC(C)(C)OC(=O)N1CCC2(CCN(C(=O)c3cc(Cc4n[nH]c(=O)c5ccccc45)ccc3F)C2)C1 (stereo unspecified) |  |  |  | 4.63 | 5.38 | 20 to 40 |  | 5.13 | 4.33 | 6.24 | 6.00 | 4.76 | Active |  |
| CC(C)(C)OC(=O)N1CCC2(CC1)CCN(C(=O)c1cc(Cc3n[nH]c(=O)c4ccccc34)ccc1F)CC2 |  |  |  | 4.72 | 5.57 | 20 to 40 |  | 5.40 | 4.36 | 5.55 | 5.24 | 4.77 | Active |  |
| CC(C)(C)OC(=O)N1CCC2(CC1)CCN(C(=O)c1cc(Cc3n[nH]c(=O)c4ccccc34)ccc1F)C2 |  |  |  | 4.50 | 5.08 | 20 to 40 |  | 5.21 | 4.34 | 6.02 | 5.52 | 5.03 | Active | 5.96 |
